# The source made the active and inactive calls. The calls are words filed in the database; no cut-off is given here.
# Experiments:
# [1] = tested on: A549; test: Antiproliferative activity against human A549 cells assessed as inhibition of cell proliferation incubated for 48 hrs by CCK8 assay; format: functional, cell-based; settings: A549, 48 h
# Procedure, shortened: (§1)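 Human A549 lung, Hela cervical, Bel-7402 hepatocellular and MCF-7 breast cancer cells, plus mouse embryo fibroblast NIH3T3, tested for anti-proliferative activity by CCK-8 assay. For the matrine combination tests, the chalcone and matrine were used at a 1:1 molar ratio; values given as IC50.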
# [2] = tested on: HeLa; test: Antiproliferative activity against human HeLa cells assessed as inhibition of cell proliferation incubated for 48 hrs by CCK8 assay; format: functional, cell-based; procedure, shortened: as §1
# [3] = Antiproliferative activity against mouse NIH/3T3 cells assessed as inhibition of cell proliferation incubated for 48 hrs by CCK8 assay; format: cell-based; settings: NIH3T3, 48 h; procedure, shortened: as §1
# [4] = Antiproliferative activity against human Bel7402 cells assessed as inhibition of cell proliferation incubated for 48 hrs by CCK8 assay; format: functional, cell-based; settings: Bel-7402, 48 h; procedure, shortened: as §1
# [5] = tested on: MCF7; test: Antiproliferative activity against human MCF7 cells assessed as inhibition of cell proliferation incubated for 48 hrs by CCK8 assay; format: functional, cell-based; settings: MCF7, 48 h; procedure, shortened: as §1
# [6] = tested on: A549; test: Antitumor activity against human A549 cells xenografted in Balb/ca-nu mouse assessed as tumor growth inhibition at 5 mg/kg, iv dosed every 3 days for total of 7 dosing rounds measured on day 14 after treatment; format: functional; settings: read-out: TGI
# Procedure, shortened: (§2)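 A549 xenograft in mice, dosed by tail vein injection every 3 days; vehicle saline plus 0.2% Tween 80. n = 8 per treatment group, 6 in the vehicle group. Mean ± SE.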
# [7] = tested on: A549; test: Antitumor activity against human A549 cells xenografted in Balb/ca-nu mouse assessed as tumor growth inhibition at 5 mg/kg, iv dosed every 3 days for total of 7 dosing rounds measured on day 10 after treatment; format: functional; settings: read-out: TGI; procedure, shortened: as §2
# [8] = tested on: A549; test: Antitumor activity against human A549 cells xenografted in Balb/ca-nu mouse assessed as tumor growth inhibition at 10 mg/kg, iv dosed every 3 days for total of 7 dosing rounds measured on day 8 after treatment; format: functional, organism-based; set-up: dose 10 mg/kg; procedure, shortened: as §2
# [9] = tested on: A549; test: Antitumor activity against human A549 cells xenografted in Balb/ca-nu mouse assessed as tumor growth inhibition at 5 mg/kg, iv dosed every 3 days for total of 7 dosing rounds measured on day 18 after treatment; format: functional; settings: read-out: TGI; procedure, shortened: as §2
# [10] = tested on: A549; test: Antitumor activity against human A549 cells xenografted in Balb/ca-nu mouse assessed as tumor growth inhibition at 5 mg/kg, iv dosed every 3 days for total of 7 dosing rounds measured on day 20 after treatment; format: functional; settings: read-out: TGI; procedure, shortened: as §2
# [11] = tested on: A549; test: Antitumor activity against human A549 cells xenografted in Balb/ca-nu mouse assessed as tumor growth inhibition at 5 mg/kg, iv dosed every 3 days for total of 7 dosing rounds measured on day 16 after treatment; format: functional; settings: read-out: TGI; procedure, shortened: as §2
# [12] = tested on: A549; test: Antitumor activity against human A549 cells xenografted in Balb/ca-nu mouse assessed as tumor growth inhibition at 5 mg/kg, iv dosed every 3 days for total of 7 dosing rounds measured on day 12 after treatment; format: functional; settings: read-out: TGI; procedure, shortened: as §2
Structure (SMILES),IC50 [1] [µM],IC50 [2] [µM],IC50 [3] [µM],IC50 [4] [µM],IC50 [5] [µM],inhibition in vivo at 5 mg/kg [6] [%],inhibition in vivo at 5 mg/kg [7] [%],TGI [8],inhibition in vivo at 5 mg/kg [9] [%],inhibition in vivo at 5 mg/kg [10] [%],inhibition in vivo at 5 mg/kg [11] [%],inhibition in vivo at 5 mg/kg [12] [%]
COc1ccc(/C=C/C(=O)c2ccc(OCc3cn([C@H]4CC(=O)N5C[C@@H]6CCCN7CCC[C@@H]([C@H]67)[C@H]5C4)nn3)cc2O)cc1,> 50,> 50,29.6,> 50,> 50,,,,,,,
COc1ccc(/C=C/C(=O)c2ccc(OCc3cn([C@H]4CC(=O)N5C[C@@H]6CCCN7CCC[C@@H]([C@H]67)[C@H]5C4)nn3)cc2)cc1OC,> 50,> 50,41.1,,,,,,,,,
Cc1ccc(/C=C/C(=O)c2ccc(OCc3cn([C@H]4CC(=O)N5C[C@@H]6CCCN7CCC[C@@H]([C@H]67)[C@H]5C4)nn3)cc2)cc1,32.4,19.9,14.8,35.6,26.8,,,,,,,
C#CCOc1ccc(C(=O)/C=C/c2cccc(Cl)c2)c(O)c1,> 50,> 50,79.5,,> 50,,,,,,,
C#CCOc1ccc(C(=O)/C=C/c2ccc(Cl)c(Cl)c2)c(O)c1,> 50,> 50,94.7,,> 50,,,,,,,
O=C(/C=C/c1cccc(Cl)c1)c1ccc(OCc2cn([C@H]3CC(=O)N4C[C@@H]5CCCN6CCC[C@@H]([C@H]56)[C@H]4C3)nn2)cc1,11.9,15.2,38.1,13.7,10.2,,,,,,,
O=C(/C=C/c1ccc(F)cc1)c1ccc(OCc2cn([C@H]3CC(=O)N4C[C@@H]5CCCN6CCC[C@@H]([C@H]56)[C@H]4C3)nn2)cc1O,18.3,19.8,36.1,9.02,5.71,,,,,,,
Cc1ccc(/C=C/C(=O)c2ccc(OCc3cn([C@H]4CC(=O)N5C[C@@H]6CCCN7CCC[C@@H]([C@H]67)[C@H]5C4)nn3)cc2O)cc1,> 50,> 50,20.9,,,,,,,,,
O=C(/C=C/c1ccccc1)c1ccc(OCc2cn([C@H]3CC(=O)N4C[C@@H]5CCCN6CCC[C@@H]([C@H]56)[C@H]4C3)nn2)cc1,32.2,25.4,19.4,20.7,17.2,,,,,,,
O=C(/C=C/c1ccc(F)cc1)c1ccc(OCc2cn([C@H]3CC(=O)N4C[C@@H]5CCCN6CCC[C@@H]([C@H]56)[C@H]4C3)nn2)cc1,18.7,18.7,39.8,22.2,26.9,,,,,,,
O=C(/C=C/c1ccc(Cl)cc1)c1ccc(OCc2cn([C@H]3CC(=O)N4C[C@@H]5CCCN6CCC[C@@H]([C@H]56)[C@H]4C3)nn2)cc1O,15.6,10.7,75.2,14.7,12.7,,,,,,,
COc1cc(/C=C/C(=O)c2ccc(OCc3cn([C@H]4CC(=O)N5C[C@@H]6CCCN7CCC[C@@H]([C@H]67)[C@H]5C4)nn3)cc2O)cc(OC)c1OC,> 50,> 50,15.2,,,,,,,,,
O=C(/C=C/c1ccc([N+](=O)[O-])cc1)c1ccc(OCc2cn([C@H]3CC(=O)N4C[C@@H]5CCCN6CCC[C@@H]([C@H]56)[C@H]4C3)nn2)cc1,14.5,6.06,35.7,16.2,11.5,,,,,,,
CC(=O)O[C@H]1C(=O)[C@@]2(C)[C@H]([C@H](OC(=O)c3ccccc3)[C@]3(O)C[C@H](OC(=O)[C@H](O)[C@@H](NC(=O)c4ccccc4)c4ccccc4)C(C)=C1C3(C)C)[C@]1(OC(C)=O)CO[C@@H]1C[C@@H]2O [PACLITAXEL],2.82,0.38,20,,,79.5,58.3,Active,88.9,89.1,85.4,70.4
COc1ccc(/C=C/C(=O)c2ccc(OCc3cn([C@H]4CC(=O)N5C[C@@H]6CCCN7CCC[C@@H]([C@H]67)[C@H]5C4)nn3)cc2)cc1,> 50,> 50,23.1,,,,,,,,,
CC(=O)c1ccc(OCc2cn([C@H]3CC(=O)N4C[C@@H]5CCCN6CCC[C@@H]([C@H]56)[C@H]4C3)nn2)cc1,> 50,> 50,42.9,> 50,> 50,,,,,,,
O=C(/C=C/c1ccc(Cl)cc1)c1ccc(OCc2cn([C@H]3CC(=O)N4C[C@@H]5CCCN6CCC[C@@H]([C@H]56)[C@H]4C3)nn2)cc1,18.9,19.3,31.3,21.2,14.3,,,,,,,
O=C(/C=C/c1ccc(Cl)c(Cl)c1)c1ccc(OCc2cn([C@H]3CC(=O)N4C[C@@H]5CCCN6CCC[C@@H]([C@H]56)[C@H]4C3)nn2)cc1,8.72,11.4,19.4,11.9,13.3,,,,,,,
O=C(/C=C/c1ccccc1Cl)c1ccc(OCc2cn([C@H]3CC(=O)N4C[C@@H]5CCCN6CCC[C@@H]([C@H]56)[C@H]4C3)nn2)cc1,14.2,13.5,88,21.8,23.8,,,,,,,
C#CCOc1ccc(C(=O)/C=C/c2ccccc2)cc1,> 50,> 50,72.9,,> 50,,,,,,,
COc1ccc(/C=C/C(=O)c2ccc(OCc3cn([C@H]4CC(=O)N5C[C@@H]6CCCN7CCC[C@@H]([C@H]67)[C@H]5C4)nn3)cc2O)cc1OC,> 50,> 50,13.3,,,,,,,,,
O=C(/C=C/c1cccc(C(F)(F)F)c1)c1ccc(OCc2cn([C@H]3CC(=O)N4C[C@@H]5CCCN6CCC[C@@H]([C@H]56)[C@H]4C3)nn2)cc1O,8.18,12.7,34.8,12.1,8.87,,,,,,,
CC(C)(C)c1ccc(/C=C/C(=O)c2ccc(OCc3cn([C@H]4CC(=O)N5C[C@@H]6CCCN7CCC[C@@H]([C@H]67)[C@H]5C4)nn3)cc2O)cc1,36.5,36.3,20.4,,,,,,,,,
O=C(/C=C/c1ccccc1)c1ccc(OCc2cn([C@H]3CC(=O)N4C[C@@H]5CCCN6CCC[C@@H]([C@H]56)[C@H]4C3)nn2)cc1O,16.8,17.3,> 100,17.3,12,,,,,,,
O=C(/C=C/c1ccc(Cl)c(Cl)c1)c1ccc(OCc2cn([C@H]3CC(=O)N4C[C@@H]5CCCN6CCC[C@@H]([C@H]56)[C@H]4C3)nn2)cc1O,8.08,6.63,48.3,12.4,7.03,,,,,,,
C#CCOc1ccc(C(=O)/C=C/c2ccc(Cl)c(Cl)c2)cc1,> 50,> 50,61.8,,> 50,,,,,,,
O=C(/C=C/c1ccc(Br)cc1)c1ccc(OCc2cn([C@H]3CC(=O)N4C[C@@H]5CCCN6CCC[C@@H]([C@H]56)[C@H]4C3)nn2)cc1,24.5,17.1,30.9,22.7,22.7,,,,,,,
CC(=O)c1ccc(OCc2cn([C@H]3CC(=O)N4C[C@@H]5CCCN6CCC[C@@H]([C@H]56)[C@H]4C3)nn2)cc1O,> 50,> 50,61.8,> 50,> 50,,,,,,,
O=c1[nH]cc(F)c(=O)[nH]1 [FLUOROURACIL],40.4,8.93,22.4,19.9,9.56,,,,,,,
O=C(/C=C/c1ccc(OC(F)F)cc1)c1ccc(OCc2cn([C@H]3CC(=O)N4C[C@@H]5CCCN6CCC[C@@H]([C@H]56)[C@H]4C3)nn2)cc1,> 50,> 50,27.3,,,,,,,,,
